Assay results: publication PMC4160279 (Journal of the American Chemical Society, 2014)

How the values were obtained:
[1] = target: P dimer VA387 (Human calicivirus NLV/VA98387/1998, UniProt Q913Z3); assay: Direct ESI-MS assay; type: binding; conditions: n = 3
In short: (§1)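 Recombinant P dimer (P domain residues 222–539, made in E. coli via a GST fusion system) was titrated with at least four initial oligosaccharide concentrations, in triplicate. Example mix: 12 μM dimer, 80 μM ligand, 4 μM reference protein. Bound/free abundance ratios were taken as solution ratios after nonspecific-binding correction. Ka,int was fitted assuming two independent, equivalent sites.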

[2] = target: T1, P dimer VA115 (Human calicivirus NLV/VA98115/1998, UniProt Q91H12); assay: Direct ESI-MS assay; type: binding; conditions: n = 3
T1 sequence (Q91H12 227-545): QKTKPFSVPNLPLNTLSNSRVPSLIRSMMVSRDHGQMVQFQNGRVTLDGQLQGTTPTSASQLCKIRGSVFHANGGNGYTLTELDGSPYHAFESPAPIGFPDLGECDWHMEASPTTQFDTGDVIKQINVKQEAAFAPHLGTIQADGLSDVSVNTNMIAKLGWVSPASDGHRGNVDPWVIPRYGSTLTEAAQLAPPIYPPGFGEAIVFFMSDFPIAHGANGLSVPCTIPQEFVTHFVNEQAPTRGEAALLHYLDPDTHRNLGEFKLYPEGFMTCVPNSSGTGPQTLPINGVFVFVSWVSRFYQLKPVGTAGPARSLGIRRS
In short: as §1

Chain of P dimer VA387 (Q913Z3 222-539): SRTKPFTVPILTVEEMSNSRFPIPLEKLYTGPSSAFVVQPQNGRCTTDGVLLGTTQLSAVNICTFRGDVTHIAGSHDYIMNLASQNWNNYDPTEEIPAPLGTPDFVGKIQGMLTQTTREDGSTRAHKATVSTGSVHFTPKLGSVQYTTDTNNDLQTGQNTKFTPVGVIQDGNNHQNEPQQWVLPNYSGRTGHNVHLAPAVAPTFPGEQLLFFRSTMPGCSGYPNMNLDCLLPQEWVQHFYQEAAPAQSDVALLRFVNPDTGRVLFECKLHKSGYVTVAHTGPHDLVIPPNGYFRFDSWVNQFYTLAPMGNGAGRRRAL

Structure (SMILES) | Kd [1] [µM] | Kd [2] [µM] | Ka,int [1] [M⁻¹] | Ka,int [2] [M⁻¹]
CC(=O)N[C@H]1[C@H](O[C@@H]2[C@H](O)[C@@H](O)[C@H](O[C@H]3[C@H](O)[C@@H](O)C(O)O[C@@H]3CO)O[C@@H]2CO)O[C@H](CO)[C@H](O)[C@@H]1O[C@@H]1O[C@H](CO)[C@H](O)[C@H](O[C@]2(C(=O)O)C[C@H](O)[C@@H](NC(C)=O)[C@H]([C@H](O)[C@H](O)CO)O2)[C@H]1O (stereo partly drawn) [GM1b, GM1b ganglioside oligosaccharide (Neu5Aca2-3Galb1-3GalNAcb1-4Galb1-4Glc)] | 5560 | 2080 | – | –
CC(=O)N[C@H]1[C@H](O[C@@H]2[C@H](O[C@]3(C(=O)O)C[C@H](O)[C@@H](NC(C)=O)[C@H]([C@H](O)[C@H](O)CO)O3)[C@@H](O)[C@H](O[C@H]3[C@H](O)[C@@H](O)C(O)O[C@@H]3CO)O[C@@H]2CO)O[C@H](CO)[C@H](O)[C@@H]1O (stereo partly drawn) [GM2, GM2 ganglioside oligosaccharide (GalNAcb1-4(Neu5Aca2-3)Galb1-4Glc)] | 2780 | 1430 | – | –
CC(=O)N[C@H]1[C@H]([C@H](O)[C@H](O)CO)O[C@@](O[C@H]2[C@@H](O)[C@@H](CO)O[C@@H](O[C@H]3[C@H](O)[C@@H](O)C(O)O[C@@H]3CO)[C@@H]2O)(C(=O)O)C[C@@H]1O (stereo partly drawn) [GM3, GM3 ganglioside oligosaccharide (GM3 trisaccharide, Neu5Aca2-3Galb1-4Glc)] | 667 | 769 | – | –
CC(=O)N[C@H]1[C@H](O[C@@H]2[C@H](O[C@]3(C(=O)O)C[C@H](O)[C@@H](NC(C)=O)[C@H]([C@H](O)[C@@H](CO)O[C@]4(C(=O)O)C[C@H](O)[C@@H](NC(C)=O)[C@H]([C@H](O)[C@@H](CO)O[C@]5(C(=O)O)C[C@H](O)[C@@H](NC(C)=O)[C@H]([C@H](O)[C@H](O)CO)O5)O4)O3)[C@@H](O)[C@H](O[C@H]3[C@H](O)[C@@H](O)C(O)O[C@@H]3CO)O[C@@H]2CO)O[C@H](CO)[C@H](O)[C@@H]1O[C@@H]1O[C@H](CO)[C@H](O)[C@H](O)[C@H]1O (stereo partly drawn) [GT1c, GT1c ganglioside oligosaccharide (Galb1-3GalNAcb1-4(Neu5Aca2-8Neu5Aca2-8Neu5Aca2-3)Galb1-4Glc)] | – | – | <100 | 260 ± 110
CC(=O)NC1C(OC2C(CO)OC(OC3C(CO)OC(O)C(O)C3O)C(O)C2OC2(C(=O)O)CC(O)C(NC(C)=O)C(C(O)C(CO)OC3(C(=O)O)CC(O)C(NC(C)=O)C(C(O)C(CO)OC4(C(=O)O)CC(O)C(NC(C)=O)C(C(O)C(O)CO)O4)O3)O2)OC(CO)C(O)C1O (stereo not drawn) [GT2, GT2 ganglioside oligosaccharide (GalNAcb1-4(Neu5Aca2-8Neu5Aca2-8Neu5Aca2-3)Galb1-4Glc)] | > 10000 | 4350 | – | –
CC(=O)NC1C(O)CC(OC2C(O)C(OC3C(CO)OC(O)C(O)C3O)OC(CO)C2OC2OC(CO)C(O)C(OC3OC(CO)C(O)C(O)C3OC3OC(C)C(O)C(O)C3O)C2NC(C)=O)(C(=O)O)OC1C(O)C(O)CO (stereo not drawn) [fucosyl-GM1, fucosyl-GM1 ganglioside oligosaccharide (Fuc-GM1; Fuca1-2Galb1-3GalNAcb1-4(Neu5Aca2-3)Galb1-4Glc)] | 2170 | 1670 | – | –
